{
  "source": "ChEMBL document CHEMBL1151889",
  "about": "“4,4-Dimethyl-1,2,3,4-tetrahydroquinoline-based PPARalpha/gamma agonists. Part. II: Synthesis and pharmacological evaluation of oxime and acidic head group structural variations” (Bioorg Med Chem Lett, 2009)",
  "key": {"[1]": {"test_system": "Caco-2", "test": "Absorption in human Caco-2 cells; call rule not given here", "type": "ADME, cell-based", "design": "concentration or dose not given beside the values"}, "[2]": {"test_system": "Mus musculus", "test": "Glucose lowering effect in po dosed C57BL/6J ob/ob mouse assessed as insulin level relative to untreated control", "type": "functional", "summary_of_the_method": "(§1)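 Male C57BL/6J ob/ob mice (n = 8–12 per dose) were gavaged with 3 mg/kg daily for four days in 1% hydroxyethyl cellulose (2.5 ml/kg). On day five, heparinized retro-orbital plasma was collected under CO₂ anaesthesia. Plasma level was expressed as percent change from the mean of vehicle-treated mice. Groups were compared by ANOVA and one-tailed Dunnett's test.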"}, "[3]": {"test_system": "Liver microsomes", "test": "Metabolic stability in human hepatocyte microsomes", "type": "ADME, Microsome"}, "[4]": {"test_system": "Mus musculus", "test": "Effect on bodyweight in po dosed C57BL/6J ob/ob mouse assessed as body weight gain relative to untreated control", "type": "functional", "summary_of_the_method": "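Male C57BL/6J ob/ob mice (n = 8–12 per dose) were randomized on glycemia and gavaged with 3 mg/kg daily for four days, between 3 and 5 pm, as a suspension in 1% hydroxyethyl cellulose (2.5 ml/kg). Body weight gain was each mouse's end-of-study minus starting weight. Groups were compared with control by ANOVA and one-tailed Dunnett's test.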"}, "[5]": {"test_system": "Liver microsomes", "test": "Metabolic stability in rat hepatocyte microsomes", "type": "ADME, Microsome"}, "[6]": {"test_system": "Mus musculus", "test": "Lipid lowering effect in po dosed C57BL/6J ob/ob mouse assessed as triglyceride level relative to untreated control", "type": "functional", "summary_of_the_method": "as §1"}, "[7]": {"molecular_target": "T1, Peroxisome proliferator-activated receptor gamma (Homo sapiens, UniProt P37231)", "T1 sequence (P37231 whole entry)": "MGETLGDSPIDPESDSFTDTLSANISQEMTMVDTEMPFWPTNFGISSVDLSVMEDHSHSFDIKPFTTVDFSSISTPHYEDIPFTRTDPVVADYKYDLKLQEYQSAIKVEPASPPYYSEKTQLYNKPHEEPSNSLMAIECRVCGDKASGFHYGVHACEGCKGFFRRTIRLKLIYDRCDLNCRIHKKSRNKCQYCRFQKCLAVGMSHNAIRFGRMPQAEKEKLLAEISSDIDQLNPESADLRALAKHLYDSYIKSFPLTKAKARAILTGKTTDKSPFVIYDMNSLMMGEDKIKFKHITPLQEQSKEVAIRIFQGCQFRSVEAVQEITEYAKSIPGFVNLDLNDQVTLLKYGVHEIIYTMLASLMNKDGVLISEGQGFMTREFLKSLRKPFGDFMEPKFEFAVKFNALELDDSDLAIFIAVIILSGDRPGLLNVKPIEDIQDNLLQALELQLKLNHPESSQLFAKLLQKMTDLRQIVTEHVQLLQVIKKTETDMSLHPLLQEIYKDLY", "test": "Displacement of [3H]rosiglitazone from human PPARgamma receptor"}, "[8]": {"molecular_target": "T2, Peroxisome proliferator-activated receptor alpha (Homo sapiens, UniProt Q07869)", "T2 sequence (Q07869 whole entry)": "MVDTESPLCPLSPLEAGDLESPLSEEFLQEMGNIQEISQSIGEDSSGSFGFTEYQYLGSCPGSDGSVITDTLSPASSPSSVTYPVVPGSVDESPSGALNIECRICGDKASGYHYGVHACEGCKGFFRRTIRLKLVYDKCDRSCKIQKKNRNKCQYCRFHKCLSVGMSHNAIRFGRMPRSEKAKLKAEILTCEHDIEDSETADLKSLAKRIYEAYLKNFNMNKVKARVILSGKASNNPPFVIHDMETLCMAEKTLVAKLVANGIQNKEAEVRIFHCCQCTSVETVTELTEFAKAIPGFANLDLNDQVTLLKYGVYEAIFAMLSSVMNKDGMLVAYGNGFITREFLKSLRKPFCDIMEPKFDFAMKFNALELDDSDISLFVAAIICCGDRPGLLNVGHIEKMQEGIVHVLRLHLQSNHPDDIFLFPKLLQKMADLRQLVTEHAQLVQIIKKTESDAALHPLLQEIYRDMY", "test": "Agonist activity at human PPARalpha by Gal4 transactivation assay", "type": "functional"}, "[9]": {"molecular_target": "T1, Peroxisome proliferator-activated receptor gamma", "test": "Agonist activity at human PPARgamma by Gal4 transactivation assay", "type": "functional"}, "[10]": {"molecular_target": "T3, Peroxisome proliferator-activated receptor alpha (Homo sapiens) (UniProt Q07869)", "T3 sequence (whole entry)": "T2 sequence (Q07869 whole entry)", "test": "Agonist activity at human PPARalpha at transactivation EC50 by Gal4 transactivation assay relative to at 10 uM WY-14643"}},
  "data": [
    {"smiles": "CCO[C@@H](Cc1ccc(OCCc2ccc(OS(C)(=O)=O)cc2)cc1)C(=O)O", "note": "[TESAGLITAZAR]", "values": [
      {"measurement": "Activity", "setting": "[1]", "result": 78, "unit": "%"},
      {"measurement": "Activity", "setting": "[2]", "result": -94, "unit": "%"},
      {"measurement": "Stability", "setting": "[3]", "result": 100, "unit": "%"},
      {"measurement": "Activity", "setting": "[4]", "result": 1.9, "unit": "%"},
      {"measurement": "Stability", "setting": "[5]", "result": 97, "unit": "%"},
      {"measurement": "Activity", "setting": "[6]", "result": -60, "unit": "%"}
    ]},
    {"smiles": "CO/N=C(\\c1ccccc1)c1ccc2c(c1)C(C)(C)CCN2CCOc1ccc(C[C@H](OC(C)=O)C(=O)O)cc1", "values": [
      {"measurement": "Ki", "setting": "[7]", "result": "> 10000", "unit": "nM"},
      {"measurement": "EC50", "setting": "[8]", "result": "Not Active"},
      {"measurement": "EC50", "setting": "[9]", "result": "Not Active"}
    ]},
    {"smiles": "CCO[C@@H](Cc1ccc(OCCN2CCC(C)(C)c3cc(/C(=N/OCc4ccccc4)c4ccccc4)ccc32)cc1)C(=O)O", "values": [
      {"measurement": "Activity", "setting": "[1]", "result": 90, "unit": "%"},
      {"measurement": "Activity", "setting": "[2]", "result": 51, "unit": "%"},
      {"measurement": "Ki", "setting": "[7]", "result": 18.4, "unit": "nM"},
      {"measurement": "Stability", "setting": "[3]", "result": 59, "unit": "%"},
      {"measurement": "Activity", "setting": "[4]", "result": 0.23, "unit": "%"},
      {"measurement": "Activity", "setting": "[10]", "result": 137, "unit": "%"},
      {"measurement": "EC50", "setting": "[8]; read-out: EC50", "result": 34, "unit": "nM"},
      {"measurement": "EC50", "setting": "[9]; read-out: EC50", "result": 7, "unit": "nM"},
      {"measurement": "Stability", "setting": "[5]", "result": 35, "unit": "%"},
      {"measurement": "Activity", "setting": "[6]", "result": -27, "unit": "%"}
    ]},
    {"smiles": "CO/N=C(\\c1ccccc1)c1ccc2c(c1)C(C)(C)CCN2CCOc1ccc(C[C@H](Nc2ccccc2C(=O)c2ccccc2)C(=O)O)cc1", "values": [
      {"measurement": "Activity", "setting": "[1]", "result": 22, "unit": "%"},
      {"measurement": "Ki", "setting": "[7]", "result": 54, "unit": "nM"},
      {"measurement": "Activity", "setting": "[10]", "result": 11, "unit": "%"},
      {"measurement": "EC50", "setting": "[8]; read-out: EC50", "result": 10000, "unit": "nM"},
      {"measurement": "EC50", "setting": "[9]; read-out: EC50", "result": 14, "unit": "nM"}
    ]},
    {"smiles": "C=CCO/N=C(\\c1ccccc1)c1ccc2c(c1)C(C)(C)CCN2CCOc1ccc(C[C@H](OCC)C(=O)O)cc1", "values": [
      {"measurement": "Activity", "setting": "[1]", "result": 95, "unit": "%"},
      {"measurement": "Ki", "setting": "[7]", "result": 54.2, "unit": "nM"},
      {"measurement": "Stability", "setting": "[3]", "result": 47, "unit": "%"},
      {"measurement": "Activity", "setting": "[10]", "result": 152, "unit": "%"},
      {"measurement": "EC50", "setting": "[8]; read-out: EC50", "result": 73, "unit": "nM"},
      {"measurement": "EC50", "setting": "[9]; read-out: EC50", "result": 13, "unit": "nM"},
      {"measurement": "Stability", "setting": "[5]", "result": 20, "unit": "%"}
    ]},
    {"smiles": "CO/N=C(\\c1ccccc1)c1ccc2c(c1)C(C)(C)CCN2CCOc1ccc(C[C@H](OCC(F)(F)F)C(=O)O)cc1", "values": [
      {"measurement": "Activity", "setting": "[1]", "result": 100, "unit": "%"},
      {"measurement": "Activity", "setting": "[2]", "result": -17, "unit": "%"},
      {"measurement": "Ki", "setting": "[7]", "result": 33, "unit": "nM"},
      {"measurement": "Stability", "setting": "[3]", "result": 27, "unit": "%"},
      {"measurement": "Activity", "setting": "[4]", "result": 304, "unit": "%"},
      {"measurement": "Activity", "setting": "[10]", "result": 50, "unit": "%"},
      {"measurement": "EC50", "setting": "[8]; read-out: EC50", "result": 1000, "unit": "nM"},
      {"measurement": "EC50", "setting": "[9]; read-out: EC50", "result": 125, "unit": "nM"},
      {"measurement": "Stability", "setting": "[5]", "result": 18, "unit": "%"},
      {"measurement": "Activity", "setting": "[6]", "result": 9, "unit": "%"}
    ]},
    {"smiles": "CN(CCOc1ccc(CC2SC(=O)NC2=O)cc1)c1ccccn1", "note": "(stereo unspecified) [ROSIGLITAZONE]", "values": [
      {"measurement": "Activity", "setting": "[1]", "result": 100, "unit": "%"},
      {"measurement": "Activity", "setting": "[2]", "result": -55, "unit": "%"},
      {"measurement": "Stability", "setting": "[3]", "result": 21, "unit": "%"},
      {"measurement": "Activity", "setting": "[4]", "result": 0.56, "unit": "%"},
      {"measurement": "Stability", "setting": "[5]", "result": 45, "unit": "%"},
      {"measurement": "Activity", "setting": "[6]", "result": -56, "unit": "%"}
    ]},
    {"smiles": "CCO[C@@H](Cc1ccc(OCCN2CCC(C)(C)c3cc(/C(=N/OCC4CC4)c4ccccc4)ccc32)cc1)C(=O)O", "values": [
      {"measurement": "Activity", "setting": "[1]", "result": 93, "unit": "%"},
      {"measurement": "Activity", "setting": "[2]", "result": -2, "unit": "%"},
      {"measurement": "Ki", "setting": "[7]", "result": 254, "unit": "nM"},
      {"measurement": "Stability", "setting": "[3]", "result": 84, "unit": "%"},
      {"measurement": "Activity", "setting": "[4]", "result": 107, "unit": "%"},
      {"measurement": "Activity", "setting": "[10]", "result": 145, "unit": "%"},
      {"measurement": "EC50", "setting": "[8]; read-out: EC50", "result": 9, "unit": "nM"},
      {"measurement": "EC50", "setting": "[9]; read-out: EC50", "result": 7.52, "unit": "nM"},
      {"measurement": "Stability", "setting": "[5]", "result": 32, "unit": "%"},
      {"measurement": "Activity", "setting": "[6]", "result": -2, "unit": "%"}
    ]},
    {"smiles": "CCO[C@@H](Cc1ccc(OCCN2CCC(C)(C)c3cc(/C(=N/OC)c4ccccc4)ccc32)cc1)C(=O)O", "values": [
      {"measurement": "Activity", "setting": "[1]", "result": 100, "unit": "%"},
      {"measurement": "Activity", "setting": "[2]", "result": -20, "unit": "%"},
      {"measurement": "Stability", "setting": "[3]", "result": 0, "unit": "%"},
      {"measurement": "Activity", "setting": "[4]", "result": -33, "unit": "%"},
      {"measurement": "Stability", "setting": "[5]", "result": 0, "unit": "%"},
      {"measurement": "Activity", "setting": "[6]", "result": -5, "unit": "%"}
    ]},
    {"smiles": "CCOC(=O)N(CC(=O)O)Cc1ccc(OCCN2CCC(C)(C)c3cc(/C(=N/OC)c4ccccc4)ccc32)cc1", "values": [
      {"measurement": "Ki", "setting": "[7]", "result": "> 10000", "unit": "nM"},
      {"measurement": "EC50", "setting": "[8]", "result": "Not Active"},
      {"measurement": "EC50", "setting": "[9]; read-out: EC50", "result": 10000, "unit": "nM"}
    ]}
  ]
}
